Measured values from different studies.
Each line is one published result; the experiments were not run side by side. pIC50: −log10 of the molar value.
Effect on: cell growth or viability

SMILES	cell line	technique	time	setting	pIC50
CCCOc1nc(-c2cccc(O)c2)cc(-c2cc3cc(OC)ccc3nc2N2CCOCC2)c1C#N	Caco-2	MTT	72 h	–	7.37
COc1cccc2c1C(=O)c1c(O)c3c(c(O)c1C2=O)C[C@@](O)(C(=O)CO)C[C@@H]3O[C@H]1C[C@H](N)[C@H](O)[C@H](C)O1	Caco-2	MTT	72 h	–	6.00
Nc1n[nH]c2nc(-c3cccc(O)c3)cc(-c3cc4cc(Cl)ccc4nc3N3CCOCC3)c12	Caco-2	MTT	72 h	–	6.72
COc1nc(NCc2cn(-c3ccc(C(=O)Nc4ccc(C(F)(F)F)cc4)cc3)nn2)nc(OC)n1	Caco-2	MTT	72 h	–	6.77
Nc1n[nH]c2nc(-c3cccc(O)c3)cc(-c3cc4ccccc4nc3N3CCOCC3)c12	Caco-2	MTT	72 h	–	6.20
COc1nc(NCc2cn(-c3ccc(C(=O)Nc4ccc(F)cc4)cc3)nn2)nc(OC)n1	Caco-2	MTT	72 h	–	5.99
C/C(=N\NC(=O)c1cccc(S(=O)(=O)N2CCN(C)CC2)c1)c1cc(Cl)ccc1O	TC-32	resazurin	–	–	5.48
COc1cc2c3c(n(CCCNC(C)C)c(=O)c2cc1OC)-c1nc2c(cc1C3=O)OCO2	TC-32	MTS	72 h	–	7.26
C=C(F)C(=O)N1CCN(c2nc(OC[C@@H]3CCCN3C)nc3c2CCN(c2cccc4cccc(Cl)c24)C3)C[C@@H]1CC#N	HCC44	ATP luminescence	–	3D culture	8.42
CCCOc1nc(-c2cccc(O)c2)cc(-c2cc3ccccc3nc2N2CCOCC2)c1C#N	Caco-2	MTT	72 h	–	6.89
COc1nc(NCc2cn(-c3ccc(C(N)=O)cc3)nn2)nc(OC)n1	Caco-2	MTT	72 h	–	6.01
C=CC(=O)N1CCN(c2nc(=O)n(-c3c(C)ccnc3C(C)C)c3nc(-c4c(O)cccc4F)c(F)cc23)[C@@H](C)C1	HCC44	ATP luminescence	–	–	< 5.00
COc1cc2c3c(n(CCCn4ccnc4)c(=O)c2cc1OC)-c1nc2c(cc1C3=O)OCO2	TC-32	MTS	72 h	–	6.90
COc1nc(NCc2cn(-c3ccc(NC(=O)c4ccc(C)cc4)cc3)nn2)nc(OC)n1	Caco-2	MTT	72 h	–	6.12
CC(C)Oc1ccc(S(=O)(=O)c2ccc(Oc3cc(OCC(N)=O)c(C(=O)C(Cl)Cl)cc3[N+](=O)[O-])cc2)cc1	NCI-H1650	MTT	72 h	–	6.34
CC1(C)CCC(CN2CCN(c3ccc(C(=O)NS(=O)(=O)c4ccc(NCC5CCOCC5)c([N+](=O)[O-])c4)c(Oc4cnc5[nH]ccc5c4)c3)CC2)=C(c2ccc(Cl)cc2)C1	SU-DHL-4	ATP luminescence	48 h	–	7.60
